This is an account of results in ChEMBL document CHEMBL1137088, “Distamycin analogues with enhanced lipophilicity: synthesis and antimicrobial activity” (2004).

Converted amounts (≈) assume the structure as drawn. The source made the active and inactive calls. No cut-off for these calls is given here.

The first experiment concerns Klebsiella aerogenes. Description: Antibacterial activity against Klebsiella aerogenes WRL CN 345 strain; na = not active. In kind it is functional, organism-based.
Details: not given
`CN(C)CCCNC(=O)c1cc(NC(=O)c2cc(NC(=O)c3cc(NC=O)cn3C)cn2C)cn1C`: the MIC result was “inactive”.
Take `Cc1sc(NC=O)cc1C(=O)Nc1cc(C(=O)Nc2cc(C(=O)NCCCN(C)C)n(C)c2)n(C)c1`: the MIC result is “inactive”.

The next experiment deals with Staphylococcus aureus. As to the kind of experiment: Antibacterial activity against Staphylococcus aureus NCTC 6571 strain. In kind it is functional.
Details: not given
For `CC(C)CCn1cc(NC(=O)c2cc(NC=O)cn2C)cc1C(=O)Nc1cc(C(=O)NCCCN(C)C)n(C)c1`, the MIC came to 150 µM (≈ 82.9 µg/mL).
On the same count and under the same terms, then `CN(C)CCCNC(=O)c1cc(NC(=O)c2cc(NC(=O)c3cc(NC=O)cn3C)cn2C)cn1C`, with 10 µM (≈ 4.97 µg/mL); and `CC(=O)Nc1nc(C(=O)Nc2cc(C(=O)Nc3nc(C(=O)NCCCN(C)C)c(C(C)C)s3)n(C)c2)c(C(C)C)s1`, with 4.3 µM (≈ 2.59 µg/mL).

The next experiment relates to Staphylococcus aureus. As to the kind of experiment: Antibacterial activity against MRSA PHLS M1 strain; na = not active.
Details: not given
In kind it is functional, organism-based.
For `CN(C)CCCNC(=O)c1cc(NC(=O)c2cc(NC(=O)c3cc(NC=O)cn3C)cn2C)cn1C`, the MIC entry was “inactive”.
Consider `Cc1sc(NC=O)cc1C(=O)Nc1cc(C(=O)Nc2cc(C(=O)NCCCN(C)C)n(C)c2)n(C)c1`, for which the MIC result is “inactive”.

The next experiment deals with Aspergillus nidulans. Description: Antifungal activity against Aspergillus nidulans CABI 0160037 strain; na = not active.
Details: not given
In kind it is functional.
As for `CC(C)CCn1cc(NC(=O)c2cc(NC=O)cn2C)cc1C(=O)Nc1cc(C(=O)NCCCN(C)C)n(C)c1`, the MIC entry was “inactive”.
Same read-out and setting: to `CN(C)CCCNC(=O)c1cc(NC(=O)c2cc(NC(=O)c3cc(NC=O)cn3C)cn2C)cn1C` belongs “inactive”; to `Cc1sc(NC=O)cc1C(=O)Nc1cc(C(=O)Nc2cc(C(=O)NCCCN(C)C)n(C)c2)n(C)c1`, “inactive”.

A further experiment relates to Enterococcus faecalis. Description: Antibacterial activity against Streptococcus faecalis NCTC 775 strain; na = not active. In kind it is functional, organism-based.
Details: not given
On to `Cc1sc(NC=O)cc1C(=O)Nc1cc(C(=O)Nc2cc(C(=O)NCCCN(C)C)n(C)c2)n(C)c1`, for which the MIC result was “inactive”.

Another experiment has as its system Enterococcus faecalis. Description: Antibacterial activity against Streptococcus faecalis NCTC 775 strain. In kind it is functional.
Details: not given
In turn, `CC(C)CCn1cc(NC(=O)c2cc(NC=O)cn2C)cc1C(=O)Nc1cc(C(=O)NCCCN(C)C)n(C)c1` yielded an MIC of 57.5 µM (≈ 31.8 µg/mL).
Still for that read-out and setting: then `CN(C)CCCNC(=O)c1cc(NC(=O)c2cc(NC(=O)c3cc(NC=O)cn3C)cn2C)cn1C`, with 0.31 µM (≈ 0.154 µg/mL); and `CC(=O)Nc1nc(C(=O)Nc2cc(C(=O)Nc3nc(C(=O)NCCCN(C)C)c(C(C)C)s3)n(C)c2)c(C(C)C)s1`, with 4.3 µM (≈ 2.59 µg/mL).

For the next experiment, the system named is Escherichia coli. As to the kind of experiment: Antibacterial activity against Escherichia coli NCTC 9001 strain. In kind it is functional, organism-based.
Details: not given
In the case of `CC(C)CCn1cc(NC(=O)c2cc(NC=O)cn2C)cc1C(=O)Nc1cc(C(=O)NCCCN(C)C)n(C)c1`, the MIC result is “inactive”.
Turning to `CN(C)CCCNC(=O)c1cc(NC(=O)c2cc(NC(=O)c3cc(NC=O)cn3C)cn2C)cn1C`, the MIC entry was “inactive”.
On to `Cc1sc(NC=O)cc1C(=O)Nc1cc(C(=O)Nc2cc(C(=O)NCCCN(C)C)n(C)c2)n(C)c1`, for which the MIC entry was “inactive”.

The subject of a further experiment is Mycolicibacterium fortuitum. As to the kind of experiment: Antibacterial activity against Mycobacterium fortuitum NCTC 10394 strain; na = not active. In kind it is functional, organism-based.
Details: not given
Take `CN(C)CCCNC(=O)c1cc(NC(=O)c2cc(NC(=O)c3cc(NC=O)cn3C)cn2C)cn1C`: the MIC result is “inactive”.
As to `Cc1sc(NC=O)cc1C(=O)Nc1cc(C(=O)Nc2cc(C(=O)NCCCN(C)C)n(C)c2)n(C)c1`, the MIC entry was “inactive”.

A further experiment deals with Mycolicibacterium fortuitum. As to the kind of experiment: Antibacterial activity against Mycobacterium fortuitum NCTC 10394 strain.
Details: not given
In kind it is functional.
Take `CC(C)CCn1cc(NC(=O)c2cc(NC=O)cn2C)cc1C(=O)Nc1cc(C(=O)NCCCN(C)C)n(C)c1`: the MIC turned out to be 37.5 µM (≈ 20.7 µg/mL).
The same measure, in the same setting: to `CC(=O)Nc1nc(C(=O)Nc2cc(C(=O)Nc3nc(C(=O)NCCCN(C)C)c(C(C)C)s3)n(C)c2)c(C(C)C)s1` belongs 17.5 µM (≈ 10.5 µg/mL).

A further experiment deals with Staphylococcus aureus. As to the kind of experiment: Antibacterial activity against Staphylococcus aureus NCTC 6571 strain; na = not active. In kind it is functional, organism-based.
Details: not given
In the case of `Cc1sc(NC=O)cc1C(=O)Nc1cc(C(=O)Nc2cc(C(=O)NCCCN(C)C)n(C)c2)n(C)c1`, the MIC entry is “inactive”.

Another experiment concerns Aspergillus niger. As to the kind of experiment: Antifungal activity against Aspergillus niger IMI17454 strain; na = not active. In kind it is functional.
Details: not given
Take `CC(C)CCn1cc(NC(=O)c2cc(NC=O)cn2C)cc1C(=O)Nc1cc(C(=O)NCCCN(C)C)n(C)c1`: the MIC was 150 µM (≈ 82.9 µg/mL).
Still for that read-out and setting: to `CN(C)CCCNC(=O)c1cc(NC(=O)c2cc(NC(=O)c3cc(NC=O)cn3C)cn2C)cn1C` belongs “inactive”; to `Cc1sc(NC=O)cc1C(=O)Nc1cc(C(=O)Nc2cc(C(=O)NCCCN(C)C)n(C)c2)n(C)c1`, “inactive”.

The test system of the next experiment is Enterobacter cloacae. As to the kind of experiment: Antibacterial activity against Enterobacter cloacae NCTC 10005 strain. In kind it is functional, organism-based.
Details: not given
As for `CN(C)CCCNC(=O)c1cc(NC(=O)c2cc(NC(=O)c3cc(NC=O)cn3C)cn2C)cn1C`, the MIC result is “inactive”.
Still for that read-out and setting: to `Cc1sc(NC=O)cc1C(=O)Nc1cc(C(=O)Nc2cc(C(=O)NCCCN(C)C)n(C)c2)n(C)c1` belongs “inactive”.

Tested on in another experiment: not listed separately
Description: Antifungal activity against Candida albicans NCPF 3179 strain; na = not active. In kind it is functional.
Details: not given
Turning to `CN(C)CCCNC(=O)c1cc(NC(=O)c2cc(NC(=O)c3cc(NC=O)cn3C)cn2C)cn1C`, the MIC result is “inactive”.

The subject of the next experiment is Candida albicans. Description: Antifungal activity against Candida albicans NCPF 3179 strain. The conditions noted are these: Candida albicans; read-out: MIC. In kind it is functional.
Consider `CC(C)CCn1cc(NC(=O)c2cc(NC=O)cn2C)cc1C(=O)Nc1cc(C(=O)NCCCN(C)C)n(C)c1`, for which the MIC is 150 µM (≈ 82.9 µg/mL).
The same measure, in the same setting: then `CC(=O)Nc1nc(C(=O)Nc2cc(C(=O)Nc3nc(C(=O)NCCCN(C)C)c(C(C)C)s3)n(C)c2)c(C(C)C)s1`, with 34.9 µM (≈ 21 µg/mL); and `Cc1sc(NC=O)cc1C(=O)Nc1cc(C(=O)Nc2cc(C(=O)NCCCN(C)C)n(C)c2)n(C)c1`, with 159 µM (≈ 81.7 µg/mL).

The next experiment concerns Staphylococcus aureus. Description: Antibacterial activity against methicillin-resistant Staphylococcus aureus (MRSA) PHLS M1 strain.
Details: not given
In kind it is functional. Summed up: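 Read-out is the minimum inhibitory concentration, reported in µM. Amoxycillin is tested alongside as the reference antibiotic.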
`CC(C)CCn1cc(NC(=O)c2cc(NC=O)cn2C)cc1C(=O)Nc1cc(C(=O)NCCCN(C)C)n(C)c1` registered an MIC of 150 µM (≈ 82.9 µg/mL).
Same read-out and setting: then `CC(=O)Nc1nc(C(=O)Nc2cc(C(=O)Nc3nc(C(=O)NCCCN(C)C)c(C(C)C)s3)n(C)c2)c(C(C)C)s1`, with 4.3 µM (≈ 2.59 µg/mL).

The next experiment relates to Escherichia coli. As to the kind of experiment: Antibacterial activity against Escherichia coli NCTC 9001 strain. In kind it is functional.
Details: not given
`CC(=O)Nc1nc(C(=O)Nc2cc(C(=O)Nc3nc(C(=O)NCCCN(C)C)c(C(C)C)s3)n(C)c2)c(C(C)C)s1` yielded an MIC of 70 µM (≈ 42.2 µg/mL).

The next experiment relates to Proteus vulgaris. Description: Antibacterial activity against Proteus vulgaris NCTC 4175 strain. In kind it is functional.
Details: not given
In turn, `CC(C)CCn1cc(NC(=O)c2cc(NC=O)cn2C)cc1C(=O)Nc1cc(C(=O)NCCCN(C)C)n(C)c1` gave an MIC of 150 µM (≈ 82.9 µg/mL).
As to `CN(C)CCCNC(=O)c1cc(NC(=O)c2cc(NC(=O)c3cc(NC=O)cn3C)cn2C)cn1C`, the MIC came to 164 µM (≈ 81.4 µg/mL).
Same read-out and setting: to `CC(=O)Nc1nc(C(=O)Nc2cc(C(=O)Nc3nc(C(=O)NCCCN(C)C)c(C(C)C)s3)n(C)c2)c(C(C)C)s1` belongs 69.8 µM (≈ 42.1 µg/mL); to `Cc1sc(NC=O)cc1C(=O)Nc1cc(C(=O)Nc2cc(C(=O)NCCCN(C)C)n(C)c2)n(C)c1`, 79.6 µM (≈ 40.9 µg/mL).

The subject of a further experiment is Klebsiella aerogenes. Description: Antibacterial activity against Klebsiella aerogenes WRL CN 345 strain. In kind it is functional, WRL CN 375. As to conditions: Klebsiella aerogenes, WRL CN 375; read-out: MIC.
`CC(C)CCn1cc(NC(=O)c2cc(NC=O)cn2C)cc1C(=O)Nc1cc(C(=O)NCCCN(C)C)n(C)c1`: the MIC was determined as 37.5 µM (≈ 20.7 µg/mL).
As to `CC(=O)Nc1nc(C(=O)Nc2cc(C(=O)Nc3nc(C(=O)NCCCN(C)C)c(C(C)C)s3)n(C)c2)c(C(C)C)s1`, the MIC turned out to be 69.8 µM (≈ 42.1 µg/mL).

Tested on in a further experiment: not listed separately
As to the kind of experiment: Antibacterial activity against Enterobacter cloacae NCTC 10005 strain. In kind it is functional.
Details: not given
As to `CC(C)CCn1cc(NC(=O)c2cc(NC=O)cn2C)cc1C(=O)Nc1cc(C(=O)NCCCN(C)C)n(C)c1`, 150 µM (≈ 82.9 µg/mL) was the least that counted as inhibitory (MIC).
Still for that read-out and setting: then `CC(=O)Nc1nc(C(=O)Nc2cc(C(=O)Nc3nc(C(=O)NCCCN(C)C)c(C(C)C)s3)n(C)c2)c(C(C)C)s1`, with 69.8 µM (≈ 42.1 µg/mL).

The test system of another experiment is Aspergillus niger. Description: Antifungal activity against Aspergillus niger IMI17454 strain. In kind it is functional. The conditions noted are these: Aspergillus niger; read-out: MIC.
Take `CC(=O)Nc1nc(C(=O)Nc2cc(C(=O)Nc3nc(C(=O)NCCCN(C)C)c(C(C)C)s3)n(C)c2)c(C(C)C)s1`: the MIC stood at 4.3 µM (≈ 2.59 µg/mL).

Usually MIC stands for the least concentration at which growth counts as inhibited.
